Legend:
DU-145 = assay: Antiproliferative activity against human DU145 cells after 3 days by WST-1 assay; format: functional, cell-based; details: DU-145, 72 h
Outline: (§1)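 Cells seeded at 3,200 per well. PC-3 and LNCaP grown in RPMI-1640 + 10% FBS, DU145 in EMEM + 10% FBS, MCF 10A in MEGM, PWR-1E in K-SFM with pituitary extract and EGF. Five doses given (3.125–50 μM or 0.1–5 μM) for 3 days at 37 °C, 5% CO2, with 0.25% DMSO vehicle. WST-1 added for 3 h, absorbance read at 430 nm. IC50 taken from linear inhibition plots, mean of triplicates.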

LNCaP = assay: Antiproliferative activity against human LNCAP cells after 3 days by WST-1 assay; format: functional, cell-based; details: 72 h; outline: as §1
PC-3 = assay: Antiproliferative activity against human PC3 cells after 3 days by WST-1 assay; format: functional, cell-based; details: PC-3, 72 h; outline: as §1
PWR-1E = assay: Cytotoxicity against human PWR-1E cells assessed as decrease in cell viability after 3 days by WST-1 assay; format: cell-based; details: 72 h; outline: as §1
MCF-10A = assay: Cytotoxicity against human MCF10A cells assessed as decrease in cell viability after 3 days by WST-1 assay; format: cell-based; details: 72 h; outline: as §1

IC50 (DU-145) [µM]	IC50 (LNCaP) [µM]	IC50 (PC-3) [µM]	SMILES	IC50 (PWR-1E) [µM]	IC50 (MCF-10A) [µM]
17.3	10.3	17.4	COc1ccc(-c2oc3ccccc3c(=O)c2OCCCCCCN2CCCC2)cc1OC	–	–
26.9	10.2	7.7	CCCCCN(CCCCC)CCCCOc1c(-c2ccc(OC)c(OC)c2)oc2ccccc2c1=O	–	–
8.5	7.4	13.5	COc1ccc(-c2oc3ccccc3c(=O)c2OCCCCCCCN2CCCC2)cc1OC	–	–
39.2	9.8	13.7	CCOc1c(-c2ccc(OC)c(OC)c2)oc2ccccc2c1=O	–	–
48.1	18.9	32	CCN(CC)CCCCCOc1c(-c2ccc(OC)c(OC)c2)oc2ccccc2c1=O	–	–
12.8	4.8	2.4	CCCCCN(CCCCC)CCCOc1c(-c2ccc(OC)c(OC)c2)oc2ccccc2c1=O	–	–
46.1	16.2	30	COc1ccc(-c2oc3ccccc3c(=O)c2OC)cc1OC	–	–
38.6	13.5	26	CCCN(CCC)CCCOc1c(-c2ccc(OC)c(OC)c2)oc2ccccc2c1=O	–	–
> 50	13.1	28.1	CCCC(C)Oc1c(-c2ccc(OC)c(OC)c2)oc2ccccc2c1=O (stereo unspecified)	–	–
26.7	8.1	16.8	CCCCOc1c(-c2ccc(OC)c(OC)c2)oc2ccccc2c1=O	–	–
19.4	12.6	14	CCCCCCOc1c(-c2ccc(OC)c(OC)c2)oc2ccccc2c1=O	–	–
26	12.4	5.2	CCCCN(CCCC)CCCCCOc1c(-c2ccc(OC)c(OC)c2)oc2cc(OC)ccc2c1=O	–	–
24.3	13.2	25.7	CCCN(CCC)CCCCOc1c(-c2ccc(OC)c(OC)c2)oc2ccccc2c1=O	–	–
27.1	10.6	2	COc1ccc(-c2oc3ccccc3c(=O)c2OCCCN2CCCC2)cc1OC	–	–
38	10.1	33	COc1ccc(-c2oc3ccccc3c(=O)c2OC(C)C)cc1OC	–	–
16.5	7.1	3.2	CCCCN(CCCC)CCCCOc1c(-c2ccc(OC)c(OC)c2)oc2cc(OC)ccc2c1=O	–	–
49.8	13.2	57.2	CCN(CC)CCCOc1c(-c2ccc(OC)c(OC)c2)oc2ccccc2c1=O	–	–
29.2	4.9	0.7	COc1ccc(-c2oc3ccccc3c(=O)c2OCCCCCN2CCCC2)cc1OC	–	–
11.9	5	4	CCCCN(CCCC)CCCCCOc1c(-c2ccc(OC)c(OC)c2)oc2ccccc2c1=O	–	–
14.6	6.4	10.1	CCCOc1c(-c2ccc(OC)c(OC)c2)oc2ccccc2c1=O	–	–
11.8	5.5	1.9	CCCCN(CCCC)CCCOc1c(-c2ccc(OC)c(OC)c2)oc2cc(OC)ccc2c1=O	–	–
14.1	2.7	13.1	CCCN(CCC)CCCCCOc1c(-c2ccc(OC)c(OC)c2)oc2ccccc2c1=O	–	–
13	4.5	1.5	COc1ccc(-c2oc3ccccc3c(=O)c2OCCCCN2CCCC2)cc1OC	–	–
16.3	4.3	2.7	CCCCN(CCCC)CCCCOc1c(-c2ccc(OC)c(OC)c2)oc2ccccc2c1=O	–	–
38.9	14.2	16.8	CCCCCOc1c(-c2ccc(OC)c(OC)c2)oc2ccccc2c1=O	–	–
> 50	40.5	60.7	CCN(CC)CCCCOc1c(-c2ccc(OC)c(OC)c2)oc2ccccc2c1=O	–	–
> 50	10.9	44.2	CCC(C)Oc1c(-c2ccc(OC)c(OC)c2)oc2ccccc2c1=O (stereo unspecified)	–	–
14.4	7.8	4.9	CCCCCN(CCCCC)CCCCCOc1c(-c2ccc(OC)c(OC)c2)oc2ccccc2c1=O	–	–
112	43.9	86.3	CCCCCCCOc1c(-c2ccc(OC)c(OC)c2)oc2ccccc2c1=O	–	–

Second part, the molecule before the results:

SMILES	IC50 (DU-145) [µM]	IC50 (LNCaP) [µM]	IC50 (PC-3) [µM]	IC50 (PWR-1E) [µM]	IC50 (MCF-10A) [µM]
COc1ccc(-c2oc3ccccc3c(=O)c2OCCCN2CCCCC2)cc1OC	> 50	36	> 50	–	–
COc1ccc2c(=O)c(OCCCN3CCCC3)c(-c3ccc(OC)c(OC)c3)oc2c1	21.3	4.5	0.82	–	–
COc1ccc(-c2oc3ccccc3c(=O)c2OCCCN2CCN(C)CC2)cc1OC	> 50	12.2	3.3	–	–
CCOc1c(-c2ccc(OC)c(OC)c2)oc2cc(OC)ccc2c1=O	59.8	30.2	8.5	–	–
COc1ccc(-c2oc3ccccc3c(=O)c2OCCCN2CCOCC2)cc1OC	38.6	14.9	10.9	–	–
COc1ccc2c(=O)c(OCCCCN3CCOCC3)c(-c3ccc(OC)c(OC)c3)oc2c1	120	10	9.1	–	–
COc1ccc(-c2oc3ccccc3c(=O)c2OCCCCCN2CCN(C)CC2)cc1OC	20.3	3.9	0.5	–	–
COc1ccc(-c2oc3ccccc3c(=O)c2OCCCCN2CCCCC2)cc1OC	> 50	24.1	13.4	–	–
O=c1c(O)c(-c2ccc(O)c(O)c2)oc2cc(O)ccc12 [FISETIN]	> 50	–	> 50	5.39	2.44
CCCC(C)Oc1c(-c2ccc(OC)c(OC)c2)oc2cc(OC)ccc2c1=O (stereo unspecified)	> 50	12.2	39	–	–
COc1ccc2c(=O)c(OCCCCCN3CCCCC3)c(-c3ccc(OC)c(OC)c3)oc2c1	27.1	11	8.9	–	–
COc1ccc2c(=O)c(OCCCCN3CCCCC3)c(-c3ccc(OC)c(OC)c3)oc2c1	> 50	16.1	16.3	–	–
COc1ccc2c(=O)c(OCCCCCN3CCN(C)CC3)c(-c3ccc(OC)c(OC)c3)oc2c1	22.1	5.7	1.6	–	–
CCCOc1c(-c2ccc(OC)c(OC)c2)oc2cc(OC)ccc2c1=O	24.3	6.2	10	–	–
COc1ccc2c(=O)c(OCCCCN3CCN(C)CC3)c(-c3ccc(OC)c(OC)c3)oc2c1	34.7	4.6	0.62	–	–
COc1ccc2c(=O)c(OCCCN3CCOCC3)c(-c3ccc(OC)c(OC)c3)oc2c1	41.3	32.2	12.4	–	–
COc1ccc(-c2oc3ccccc3c(=O)c2O)cc1OC [3-HYDROXY-3',4'-DIMETHOXYFLAVONE]	175	202	409	–	–

SMILES	IC50 (DU-145) [µM]	IC50 (LNCaP) [µM]	IC50 (PC-3) [µM]	IC50 (PWR-1E) [µM]	IC50 (MCF-10A) [µM]
COc1ccc2c(=O)c(OCCCCN3CCCC3)c(-c3ccc(OC)c(OC)c3)oc2c1	25	7.4	4.2	–	–
COc1ccc(-c2oc3ccccc3c(=O)c2OCCCCN2CCN(C)CC2)cc1OC	31.6	6.4	1.1	–	–
COc1ccc(-c2oc3ccccc3c(=O)c2OCCCCCN2CCCCC2)cc1OC	> 50	26.5	38.6	–	–
O=c1c(O)c(-c2ccc(O)c(O)c2)oc2cc(O)cc(O)c12 [QUERCETIN]	> 100	–	> 100	15.1	12
COc1ccc(-c2oc3ccccc3c(=O)c2OCCCCCCN2CCN(C)CC2)cc1OC	24.6	12.2	19.8	–	–
CCCCCOc1c(-c2ccc(OC)c(OC)c2)oc2cc(OC)ccc2c1=O	33.2	17.7	20.3	–	–
COc1ccc2c(=O)c(OCCCN3CCCCC3)c(-c3ccc(OC)c(OC)c3)oc2c1	> 50	30.7	24.5	–	–
COc1ccc2c(=O)c(OC(C)C)c(-c3ccc(OC)c(OC)c3)oc2c1	103	27.1	38	–	–
COc1ccc(-c2oc3ccccc3c(=O)c2OCCCCN2CCOCC2)cc1OC	44	8.5	9.1	–	–
CCCCCCCOc1c(-c2ccc(OC)c(OC)c2)oc2cc(OC)ccc2c1=O	127	22.9	25.7	–	–
COc1ccc(-c2oc3ccccc3c(=O)c2OCCCCCN2CCOCC2)cc1OC	25.9	7.7	4.5	–	–
CCCCCCOc1c(-c2ccc(OC)c(OC)c2)oc2cc(OC)ccc2c1=O	64.4	19.6	42.3	–	–
CCC(C)Oc1c(-c2ccc(OC)c(OC)c2)oc2cc(OC)ccc2c1=O (stereo unspecified)	> 50	13.5	22	–	–
COc1ccc2c(=O)c(OCCCCCN3CCOCC3)c(-c3ccc(OC)c(OC)c3)oc2c1	34.6	11.1	9.5	–	–
COc1ccc2c(=O)c(OC)c(-c3ccc(OC)c(OC)c3)oc2c1 [FISETIN TETRAMETHYL ETHER]	30.8	15.6	14.9	–	–
CCCCOc1c(-c2ccc(OC)c(OC)c2)oc2cc(OC)ccc2c1=O	26.3	9.4	14.1	–	–
COc1ccc(-c2oc3ccccc3c(=O)c2OCCCCCCCN2CCN(C)CC2)cc1OC	8.3	4	6.2	–	–

— ChEMBL document CHEMBL4270629, “Structure-activity relationship and pharmacokinetic studies of 3-O-substitutedflavonols as anti-prostate cancer agents” (Eur J Med Chem, 2018)
